Active and inactive are the calls of the source. The rule behind the calls is not given here.
Experiments:
[1] = tested on: HepG2; assay: Cytotoxicity against human HepG2 cells up to 100 uM; type: cell-based
[2] = tested on: HepG2; assay: Antihyperlipidemic activity in human HepG2 cells assessed as reduction of oleic acid-induced intracellular triglyceride accumulation at 10 uM […] measured after 6 hrs; type: functional, cell-based
How it was run: (§1)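 HepG2 cells were kept in DMEM with 10% FBS and penicillin/streptomycin (100 μg/mL). At 70–80% confluence they were loaded with 100 μM oleic acid in DMEM for 12 h, then exposed to 10 μM compound in DMEM/100 μM oleic acid for a further 6 h. Lovastatin was the positive control and DMEM/oleic acid the blank. Intracellular TC and TG were measured with kits, n = 3, repeated in triplicate, mean ± SEM.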

[3] = tested on: HepG2; assay: Antihyperlipidemic activity in human HepG2 cells assessed as reduction of oleic acid-induced lipid accumulation at 10 uM […] measured after 6 hrs by Oil Red O staining; type: functional, cell-based
How it was run: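 HepG2 cells were grown in DMEM with 10% FBS and penicillin/streptomycin (100 μg/mL). At 70–80% confluence they received 100 μM oleic acid for 12 h, then 10 μM compound in DMEM/100 μM oleic acid for 6 h more. Lovastatin was the positive control and DMEM/oleic acid the blank. Neutral lipid was stained with Oil Red O and read at 358 nm, n = 8, repeated in triplicate, mean ± SEM.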

[4] = tested on: HepG2; assay: Antihyperlipidemic activity in human HepG2 cells assessed as reduction of oleic acid-induced intracellular total cholesterol accumulation at 10 uM […] measured after 6 hrs; type: functional, cell-based; how it was run: as §1

SMILES: C[C@@H]1CC[C@H]2C(C)(C)[C@H](O)[C@H](O)C[C@]2(C)[C@@]12Cc1c(O)cc3c(c1O2)CNC3=O
- Activity [1]: Non-toxic

SMILES: C[C@@H]1CC[C@H]2C(C)(C)[C@H](O)CC[C@]2(C)[C@@]12Cc1c(O)cc3c(c1O2)CN(C(Cc1ccccc1)C(=O)O)C3=O (some centres not stated)
- Activity [2]: Active
- Activity [3]: Active
- Activity [4]: Active
- Activity [1]: Non-toxic

SMILES: C[C@@H]1CC[C@H]2[C@](C)(CO)[C@H](O)CC[C@]2(C)[C@@]12Cc1c(O)cc3c(c1O2)CNC3=O
- Activity [1]: Non-toxic

SMILES: CC(=O)O[C@@H]1[C@H](O)C[C@@]2(C)[C@@H](CC[C@@H](C)[C@]23Cc2c(O)cc4c(c2O3)CNC4=O)C1(C)C
- Activity [2]: Active
- Activity [3]: Active
- Activity [1]: Non-toxic

SMILES: C[C@@H]1CC[C@H]2C(C)(C)[C@H](O)CC[C@]2(C)[C@@]12Cc1c(O)cc3c(c1O2)CN(CCO)C3=O
- Activity [1]: Non-toxic

SMILES: C[C@H]1CC[C@H]2C(C)(C)[C@H](O)CC[C@]2(C)[C@@]12Cc1c(O)cc3c(c1O2)CN(CCO)C3=O
- Activity [3]: Active
- Activity [4]: Active
- Activity [1]: Non-toxic

SMILES: C[C@H]1CC[C@H]2C(C)(C)[C@H](O)[C@H](O)C[C@]2(C)[C@@]12Cc1c(O)cc3c(c1O2)C(=O)NC3
- Activity [1]: Non-toxic

SMILES: C[C@@H]1CC[C@H]2C(C)(C)[C@H](O)CC[C@]2(C)[C@@]12Cc1c(O)cc3c(c1O2)CN(CCCCC(=O)O)C3=O
- Activity [1]: Non-toxic

SMILES: C[C@@H]1CC[C@H]2C(C)(C)[C@H](O)CC[C@]2(C)[C@@]12Cc1c(O)cc3c(c1O2)C(=O)NC3=O
- Activity [1]: Non-toxic

SMILES: CC(=O)O[C@@H]1[C@H](OC(C)=O)C[C@@]2(C)[C@@H](CC[C@@H](C)[C@]23Cc2c(O)cc4c(c2O3)CNC4=O)C1(C)C
- Activity [1]: Non-toxic

SMILES: C[C@H]1CC[C@H]2C(C)(C)[C@H](O)CC[C@]2(C)[C@@]12Cc1c(O)cc3c(c1O2)CNC3=O
- Activity [1]: Non-toxic

SMILES: C[C@@H]1CC[C@H]2C(C)(C)[C@H](O)CC[C@]2(C)[C@@]12Cc1c(O)cc3c(c1O2)C(=O)NC3
- Activity [2]: Active
- Activity [3]: Active
- Activity [4]: Active
- Activity [1]: Non-toxic

SMILES: CC(=O)O[C@@H]1CC[C@@]2(C)[C@@H](CC[C@@H](C)[C@]23Cc2c(O)cc4c(c2O3)CNC4=O)C1(C)C
- Activity [1]: Non-toxic

SMILES: C[C@@H]1CC[C@H]2C(C)(C)[C@H](O)CC[C@]2(C)[C@@]12Cc1c(O[C@H]3O[C@H](CO)[C@@H](O)[C@H](O)[C@H]3O)cc3c(c1O2)CNC3=O
- Activity [3]: Active
- Activity [4]: Active
- Activity [1]: Non-toxic

SMILES: C[C@@H]1CC[C@H]2C(C)(C)C(=O)CC[C@]2(C)[C@@]12Cc1c(O)cc3c(c1O2)CNC3=O
- Activity [2]: Active
- Activity [3]: Active
- Activity [4]: Active
- Activity [1]: Non-toxic

SMILES: C[C@@H]1CC[C@H]2C(C)(C)[C@H](O)CC[C@]2(C)[C@@]12Cc1c(O)cc3c(c1O2)CNC3=O
- Activity [1]: Non-toxic

SMILES: C[C@@H]1CC[C@H]2C(C)(C)[C@H](O)CC[C@]2(C)[C@@]12Cc1c(O)cc3c(c1O2)/C(=C1\NC(=O)c2cc(O)c4c(c21)O[C@@]1(C4)[C@@H](C)CC[C@@H]2C(C)(C)[C@@H](O)CC[C@]21C)NC3=O
- Activity [3]: Active
- Activity [4]: Active
- Activity [1]: Non-toxic

SMILES: C[C@@H]1CC[C@H]2C(C)(C)[C@H](O)[C@H](O)C[C@]2(C)[C@@]12Cc1c(O)cc3c(c1O2)CN(CCO)C3=O
- Activity [1]: Non-toxic

SMILES: C[C@@H]1CC[C@H]2C(C)(C)[C@H](O)[C@@H](O)C[C@]2(C)[C@@]12Cc1c(O)cc3c(c1O2)CNC3=O
- Activity [1]: Non-toxic

SMILES: C[C@@H]1CC[C@H]2C(C)(C)[C@H](O)CC[C@]2(C)[C@@]12Cc1c(O)cc3c(c1O2)C(=O)N(CCO)C3
- Activity [1]: Non-toxic

SMILES: C[C@H]1CC[C@H]2C(C)(C)[C@H](O)CC[C@]2(C)[C@@]12Cc1c(O)cc3c(c1O2)C(=O)NC3
- Activity [2]: Active
- Activity [3]: Active
- Activity [1]: Non-toxic

SMILES: C[C@H]1CC[C@H]2C(C)(C)[C@H](O)[C@H](O)C[C@]2(C)[C@@]12Cc1c(O)cc3c(c1O2)CNC3=O
- Activity [1]: Non-toxic

SMILES: C[C@@H]1CC[C@H]2C(C)(C)[C@@H](O)[C@H](O)C[C@]2(C)[C@@]12Cc1c(O)cc3c(c1O2)CNC3=O
- Activity [1]: Non-toxic
